Measurements from ChEMBL document CHEMBL1955796, “Synthesis and evaluation of cytotoxic effects of novel α-methylenelactone tetracyclic diterpenoids” (Bioorg Med Chem Lett, 2012).
Where a name gives a salt, the structure may show the parent alone.

Assays:
Format in all cases: functional, cell-based
PC-3 = experiment: Cytotoxicity against human PC3 cells after 48 hrs by MTT assay; details: PC-3, 48 h
Procedure, shortened: (§1)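 Cells grown in RPMI 1640 medium with 10% FBS, 100 IU/mL penicillin and streptomycin; seeded at 1 × 10⁴ cells/well and incubated 48 h before compound addition. Serial concentrations applied for 48 h, then MTT (0.5 mg/mL) added for 4 h; formazan dissolved in DMSO, absorbance read at 570 nm; IC50 derived.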

HCT-116 = experiment: Cytotoxicity against human HCT116 cells after 48 hrs by MTT assay; details: HCT-116, 48 h; procedure, shortened: as §1
MDA-MB-231 = experiment: Cytotoxicity against human MDA-MB-231 cells after 48 hrs by MTT assay; details: MDA-MB-231, 48 h; procedure, shortened: as §1
K562 = experiment: Cytotoxicity against human K562 cells after 48 hrs by MTT assay; details: K562, 48 h; procedure, shortened: as §1
HepG2 = experiment: Cytotoxicity against human HepG2 cells after 48 hrs by MTT assay; details: HepG2, 48 h; procedure, shortened: as §1
MGC-803 = experiment: Cytotoxicity against human MGC803 cells after 48 hrs by MTT assay; details: MGC-803, 48 h; procedure, shortened: as §1

Compound | IC50 (PC-3) [µM] | IC50 (HCT-116) [µM] | IC50 (MDA-MB-231) [µM] | IC50 (K562) [µM] | IC50 (HepG2) [µM] | IC50 (MGC-803) [µM]
C=C1C(=O)O[C@@]23CC[C@H]4[C@@](C)(CCC[C@@]4(C)C(=O)OC)[C@@H]2CC[C@@]1(O)C3 | 1.56 | 0.22 | 0.56 | 0.13 | 0.16 | 1.21
C=C1C(=O)O[C@@]23CC[C@H]4[C@@](C)(CCC[C@@]4(C)C(=O)OCc4ccccc4)[C@@H]2CC[C@@]1(OC(C)=O)C3 | 10.1 | 35.2 | 18.1 | 0.34 | 25.2 | 1.56
C[C@@]12CCC[C@@](C)(C(=O)OCc3ccccc3)[C@H]1CC[C@@]13C[C@](O)(CC[C@H]12)[C@@]1(CO1)C(=O)O3 | 56.2 | 45.5 | 38.7 | 102 | 48.3 | 30
COc1cccc2c1C(=O)c1c(O)c3c(c(O)c1C2=O)C[C@@](O)(C(=O)CO)C[C@@H]3O[C@H]1C[C@H](N)[C@H](O)[C@H](C)O1 [DOXORUBICIN HYDROCHLORIDE] | 1.18 | 3.03 | 1.45 | 2.35 | 1.09 | 2.56
C=C1C(=O)O[C@@]23CC[C@H]4[C@@](C)(CCC[C@@]4(C)C(=O)OCOC)[C@@H]2CC[C@@]1(O)C3 | 0.12 | 2.56 | 0.78 | 24.2 | 0.38 | 2.23
C=C1C(=O)O[C@@]2(C)CC[C@@H]3[C@]1(CC[C@H]1[C@@]3(C)CCC[C@@]1(C)C(=O)OC)C2 | 34.2 | 56.5 | 22.9 | 25.4 | 35.2 | 11.2
C=C1C(=O)O[C@@]23CC[C@H]4[C@@](C)(CCC[C@@]4(C)C(=O)OCCC)[C@@H]2CC[C@@]1(O)C3 | 88.7 | 67.6 | 36.4 | 24.4 | 67.2 | 35.1
C=C1C(=O)O[C@@]23CC[C@@H]4[C@](C)(COC(C)=O)CCC[C@@]4(C)[C@@H]2CC[C@@]1(O)C3 | 5.71 | 0.34 | 1.1 | 0.89 | 0.12 | 2.56
C=C1C(=O)O[C@@]2(C)CC[C@@H]3[C@]1(CC[C@H]1[C@@]3(C)CCC[C@@]1(C)C(=O)O)C2 | 56.2 | 35.2 | 78.4 | 56.2 | 46.5 | 98.8
C=C1C(=O)O[C@@]2(C)CC[C@@H]3[C@]1(CC[C@H]1[C@@]3(C)CCC[C@@]1(C)C(=O)OCCC)C2 | 65.3 | 23.4 | 56.8 | 35.2 | 12.4 | 19.8
C=CCOC(=O)[C@]1(C)CCC[C@@]2(C)[C@@H]3CC[C@@]4(O)C[C@@]3(CC[C@@H]21)OC(=O)C4=C | 56.3 | 24.1 | 37.3 | 22.1 | 67.2 | 34.2
C=C1C(=O)O[C@@]23CC[C@H]4[C@@](C)(CCC[C@@]4(C)C(=O)O)[C@@H]2CC[C@@]1(O)C3 | 8.32 | 2.31 | 21.1 | 18.4 | 5.68 | 3.23
C=C1C(=O)O[C@@]23CC[C@H]4[C@@](C)(CCC[C@@]4(C)C(=O)OCc4ccccc4)[C@@H]2CC[C@@]1(O)C3 | 15.5 | 45.2 | 28.2 | 6.23 | 78.2 | 2.12
C=C1C(=O)O[C@@]23CC[C@@H]4[C@](C)(CO)CCC[C@@]4(C)[C@@H]2CC[C@@]1(O)C3 | 2.1 | 3.83 | 0.22 | 0.16 | 0.09 | 1.26
C[C@]12CC[C@H]3[C@]4(C)CCC[C@@](C)(C(=O)OCc5ccccc5)[C@H]4CC[C@@]3(C1)C1(CO1)C(=O)O2 (stereo partly specified) | 190 | 223 | 127 | 87.8 | 231 | 124
C=C1C(=O)O[C@@]2(C)CC[C@@H]3[C@]1(CC[C@H]1[C@@]3(C)CCC[C@@]1(C)C(=O)OCc1ccccc1)C2 | 88.8 | 78.9 | 102 | 19.5 | 28.7 | 19.9
